Measurements as given in ChEMBL document CHEMBL4043127, “ATP-competitive, marine derived natural products that target the DEAD box helicase, eIF4A” (Bioorg Med Chem Lett, 2017).
Calls of active or inactive are those of the source. The calls are words filed in the database; no cut-off is given here.

Tests used:
[1] = biological target: ATP-dependent RNA helicase DDX3X (Homo sapiens, UniProt O00571); assay: Inhibition of DDX3 (unknown origin) preincubated for 10 mins followed by ATP addition by malachite green dye-based assay
Sequence of ATP-dependent RNA helicase DDX3X (O00571 whole entry): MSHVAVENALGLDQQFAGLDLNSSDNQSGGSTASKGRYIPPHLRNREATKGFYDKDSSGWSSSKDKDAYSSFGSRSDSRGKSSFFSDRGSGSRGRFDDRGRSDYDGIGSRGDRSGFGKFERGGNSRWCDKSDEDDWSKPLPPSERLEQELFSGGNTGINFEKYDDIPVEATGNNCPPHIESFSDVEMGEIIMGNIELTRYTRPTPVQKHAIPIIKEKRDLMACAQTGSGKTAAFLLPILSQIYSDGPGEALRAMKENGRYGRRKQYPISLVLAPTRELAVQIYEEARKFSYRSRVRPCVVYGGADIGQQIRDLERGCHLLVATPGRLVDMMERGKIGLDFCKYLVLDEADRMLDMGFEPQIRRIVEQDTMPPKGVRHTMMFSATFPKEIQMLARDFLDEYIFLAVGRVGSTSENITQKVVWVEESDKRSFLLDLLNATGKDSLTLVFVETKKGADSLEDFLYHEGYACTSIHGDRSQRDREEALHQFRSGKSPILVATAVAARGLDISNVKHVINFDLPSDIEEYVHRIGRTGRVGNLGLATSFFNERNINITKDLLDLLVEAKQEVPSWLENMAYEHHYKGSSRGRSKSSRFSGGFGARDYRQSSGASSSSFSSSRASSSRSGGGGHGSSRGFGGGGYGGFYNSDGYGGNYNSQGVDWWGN
In short: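 Compounds 100 to 0.0457 µM, 2% DMSO final, 10 min at 37°C. Initiated with 250 µM ATP at 37°C. Released phosphate detected with malachite green at OD660. IC50 fitted from normalized percent inhibition on a semi-log plot.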

[2] = biological target: ATP-dependent RNA helicase DDX39A (Homo sapiens, UniProt O00148); assay: Inhibition of DDX39A (unknown origin) expressed in Escherichia coli BL21(Rosetta 2) preincubated for 10 mins followed by ATP addition measured after 60 mins by malachite green dye-based assay
Sequence of ATP-dependent RNA helicase DDX39A (O00148 whole entry): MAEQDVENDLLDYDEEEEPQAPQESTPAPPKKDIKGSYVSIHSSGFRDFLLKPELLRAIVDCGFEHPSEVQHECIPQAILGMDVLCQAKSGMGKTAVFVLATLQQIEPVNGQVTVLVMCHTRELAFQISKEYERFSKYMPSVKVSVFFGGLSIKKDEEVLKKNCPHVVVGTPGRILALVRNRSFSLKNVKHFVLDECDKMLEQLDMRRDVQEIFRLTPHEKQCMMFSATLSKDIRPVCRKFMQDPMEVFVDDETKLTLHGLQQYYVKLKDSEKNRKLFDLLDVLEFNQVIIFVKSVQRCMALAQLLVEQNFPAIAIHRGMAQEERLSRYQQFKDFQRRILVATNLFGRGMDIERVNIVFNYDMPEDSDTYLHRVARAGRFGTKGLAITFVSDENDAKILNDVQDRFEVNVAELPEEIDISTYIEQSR
In short: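 His-tagged DDX39A at 500 nM in MES-KOH pH 6.0 buffer (10 mM KOAc, 2.5 mM MgCl2, 1% glycerol, 1 mM DTT). Eight-point 3-fold series 100 to 0.0457 µM, 2% DMSO final, 10 min preincubation at 37°C. Started with 250 µM ATP, 60 min at 37°C, then malachite green read at OD660. EDTA 20 mM served as positive control. IC50 by semi-log fit of normalized inhibition.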

[3] = biological target: Eukaryotic initiation factor 4A-I (Homo sapiens) (UniProt P60842); assay: Inhibition of eIF4A1 (unknown origin) expressed in Escherichia coli BL21(DE3) at 0.01 to 100 uM using Poly(U) RNA as substrate preincubated for 10 mins followed by substrate addition measured after 60 mins by malachite green dye-based assay
Sequence of Eukaryotic initiation factor 4A-I (Homo sapiens) (P60842 whole entry): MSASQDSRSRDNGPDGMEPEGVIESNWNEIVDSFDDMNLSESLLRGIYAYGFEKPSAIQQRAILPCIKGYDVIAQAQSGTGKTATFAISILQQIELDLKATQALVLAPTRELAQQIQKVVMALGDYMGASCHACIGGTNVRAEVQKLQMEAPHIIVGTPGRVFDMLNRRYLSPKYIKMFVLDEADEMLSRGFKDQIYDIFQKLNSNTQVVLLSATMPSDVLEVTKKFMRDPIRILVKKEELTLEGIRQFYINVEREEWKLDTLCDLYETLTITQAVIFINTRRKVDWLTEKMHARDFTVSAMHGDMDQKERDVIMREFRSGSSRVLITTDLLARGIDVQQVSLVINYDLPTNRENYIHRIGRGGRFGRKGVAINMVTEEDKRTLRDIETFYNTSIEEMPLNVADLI
In short: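 Compound dilutions 100 to 0.0457 µM, 2% DMSO final, 10 min at 37°C. ATP added and reaction run 60 min at 37°C, then malachite green OD660 read. DMSO 2% and 20 mM EDTA served as controls. IC50 from semi-log fit.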

[4] = biological target: Eukaryotic initiation factor 4A-I (Homo sapiens) (UniProt P60842)
[5] = biological target: Probable ATP-dependent RNA helicase DDX17 (Homo sapiens, UniProt Q92841); assay: Inhibition of DDX17 (unknown origin) expressed in Escherichia coli BL21(DE3) preincubated for 10 mins followed by ATP addition measured after 120 mins by malachite green dye-based assay
Sequence of Probable ATP-dependent RNA helicase DDX17 (Q92841 whole entry): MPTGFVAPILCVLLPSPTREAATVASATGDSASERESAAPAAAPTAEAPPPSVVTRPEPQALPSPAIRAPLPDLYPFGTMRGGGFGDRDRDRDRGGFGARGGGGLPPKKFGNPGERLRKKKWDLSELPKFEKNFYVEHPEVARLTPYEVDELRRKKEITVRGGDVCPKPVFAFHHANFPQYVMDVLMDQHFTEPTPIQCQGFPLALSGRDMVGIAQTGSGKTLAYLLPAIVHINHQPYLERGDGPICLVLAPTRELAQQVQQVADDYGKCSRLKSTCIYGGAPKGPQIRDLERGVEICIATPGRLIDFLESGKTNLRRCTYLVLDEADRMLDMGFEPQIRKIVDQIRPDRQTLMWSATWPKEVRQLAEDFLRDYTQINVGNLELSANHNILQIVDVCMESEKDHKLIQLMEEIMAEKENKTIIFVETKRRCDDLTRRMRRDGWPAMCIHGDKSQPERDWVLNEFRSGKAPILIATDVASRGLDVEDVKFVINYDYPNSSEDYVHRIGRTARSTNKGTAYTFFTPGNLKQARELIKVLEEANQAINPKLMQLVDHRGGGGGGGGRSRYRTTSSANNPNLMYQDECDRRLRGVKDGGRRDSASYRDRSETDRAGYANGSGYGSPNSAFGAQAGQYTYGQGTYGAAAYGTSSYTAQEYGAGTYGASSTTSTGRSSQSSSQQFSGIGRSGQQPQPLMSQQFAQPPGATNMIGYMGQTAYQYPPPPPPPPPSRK
In short: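 Compound gradient 100 to 0.0457 µM (3-fold), final DMSO 2%, 10 min at 37°C. Reaction started with 250 µM ATP at 37°C, phosphate read by malachite green OD660 at 120 min. IC50 from normalized % inhibition versus log concentration.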

[6] = biological target: Transitional endoplasmic reticulum ATPase (Homo sapiens, UniProt P55072); assay: Inhibition of p97 (unknown origin) expressed in Escherichia coli BL21(DE3) preincubated for 10 mins followed by ATP addition measured after 60 mins by malachite green dye-based assay
Sequence of Transitional endoplasmic reticulum ATPase (P55072 whole entry): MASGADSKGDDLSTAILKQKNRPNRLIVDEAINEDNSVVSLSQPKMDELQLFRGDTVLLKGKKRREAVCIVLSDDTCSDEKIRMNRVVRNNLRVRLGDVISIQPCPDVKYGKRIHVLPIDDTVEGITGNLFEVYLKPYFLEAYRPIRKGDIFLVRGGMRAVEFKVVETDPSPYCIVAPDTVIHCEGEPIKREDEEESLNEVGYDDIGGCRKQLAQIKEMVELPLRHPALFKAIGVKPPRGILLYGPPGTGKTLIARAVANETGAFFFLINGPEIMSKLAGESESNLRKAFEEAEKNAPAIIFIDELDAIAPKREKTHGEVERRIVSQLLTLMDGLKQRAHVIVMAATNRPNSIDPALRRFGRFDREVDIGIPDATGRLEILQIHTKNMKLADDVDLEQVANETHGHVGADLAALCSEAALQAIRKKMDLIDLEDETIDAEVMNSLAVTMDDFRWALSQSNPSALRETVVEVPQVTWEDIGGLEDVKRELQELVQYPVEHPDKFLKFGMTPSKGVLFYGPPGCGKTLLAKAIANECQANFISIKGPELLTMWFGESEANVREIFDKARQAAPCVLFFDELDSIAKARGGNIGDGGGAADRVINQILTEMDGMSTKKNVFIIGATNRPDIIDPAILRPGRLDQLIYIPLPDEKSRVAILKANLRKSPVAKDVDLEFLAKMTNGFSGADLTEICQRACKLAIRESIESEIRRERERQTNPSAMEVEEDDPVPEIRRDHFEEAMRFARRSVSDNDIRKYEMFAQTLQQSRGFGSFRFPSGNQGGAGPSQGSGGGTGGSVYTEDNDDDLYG
In short: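 Compound series 100 to 0.0457 µM, 2% DMSO final, 10 min at 37°C. Started with 200 µM ATP, incubated 60 min at 37°C, then malachite green OD660 read. IC50 from semi-log fit of normalized % inhibition.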

[7] = biological target: Heat shock 70 kDa protein 1A (Homo sapiens, UniProt P0DMV8); assay: Inhibition of HSPA1A (unknown origin) expressed in Escherichia coli BL21(DE3) preincubated for 10 mins followed by ATP addition by malachite green dye-based assay
Sequence of Heat shock 70 kDa protein 1A (P0DMV8 whole entry): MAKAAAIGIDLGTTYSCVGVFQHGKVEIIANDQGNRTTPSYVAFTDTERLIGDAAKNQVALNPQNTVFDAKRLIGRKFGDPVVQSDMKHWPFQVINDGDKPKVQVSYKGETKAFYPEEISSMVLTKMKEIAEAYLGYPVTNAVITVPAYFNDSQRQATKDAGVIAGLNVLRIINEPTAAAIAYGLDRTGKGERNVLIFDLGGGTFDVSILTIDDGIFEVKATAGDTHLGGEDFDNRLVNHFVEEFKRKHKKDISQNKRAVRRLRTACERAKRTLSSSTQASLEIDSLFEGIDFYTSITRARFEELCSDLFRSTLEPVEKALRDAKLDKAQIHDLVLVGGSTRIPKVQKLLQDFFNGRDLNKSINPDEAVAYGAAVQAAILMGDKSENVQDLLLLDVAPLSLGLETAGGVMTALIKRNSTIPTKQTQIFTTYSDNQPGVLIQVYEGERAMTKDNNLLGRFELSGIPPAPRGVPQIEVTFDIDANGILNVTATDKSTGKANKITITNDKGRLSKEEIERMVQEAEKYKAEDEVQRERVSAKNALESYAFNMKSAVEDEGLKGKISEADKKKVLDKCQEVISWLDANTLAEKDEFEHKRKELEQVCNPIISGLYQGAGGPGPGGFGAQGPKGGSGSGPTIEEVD
In short: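 His-tagged HSPA1A, induced at 16°C, used at 1,000 nM in 50 mM Tris-HCl pH 7.4, 150 mM KCl, 10 mM MgCl2. Compounds 100 to 0.0457 µM, 2% DMSO final, 10 min preincubation at 37°C. Reaction started with 200 µM ATP at 37°C, phosphate detected by malachite green OD660. IC50 by semi-log fit of normalized inhibition.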

[8] = biological target: Eukaryotic initiation factor 4A-I (Homo sapiens) (UniProt P60842); assay: Inhibition of eIF4A (unknown origin) expressed in Escherichia coli BL21(DE3) at 100 uM preincubated for 10 mins followed by ATP and fluorescently-labeled RNA addition measured after 10 mins by real-time fluorescence assay relative to control
In short: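 Real-time fluorescence helicase assay. eIF4A at 500 nM in MES-KOH pH 6.0 buffer, preincubated 10 min at 22°C with compound at 100 µM, 2% DMSO final. Started with 50 nM labeled RNA plus 1 mM ATP, or water as control, and read for 10 min at 25°C. % inhibition = 100 − ((A−B)/(C−B)×100), using the slopes of compound (A), water (B) and DMSO (C) traces.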

[9] = biological target: Eukaryotic initiation factor 4A-I (Homo sapiens) (UniProt P60842); assay: Inhibition of eIF4A (unknown origin) expressed in Escherichia coli BL21(DE3) at 100 uM preincubated for 10 mins followed by ATP and fluorescently-labeled RNA addition measured after 10 mins by real-time fluorescence assay
In short: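 Recombinant eIF4A from E. coli BL21(DE3), Talon-purified, at 500 nM in pH 6.0 MES-KOH buffer (10 mM K acetate, 2.5 mM MgCl2, 1% glycerol, 1 mM DTT). Preincubated with 100 µM compound (2% DMSO final) for 10 min at 22°C. Started with 50 nM labeled RNA plus 1 mM ATP, then real-time fluorescence read for 10 min at 25°C. Percent inhibition from slopes versus DMSO and water (no-ATP) controls.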

CC(C)=C[C@@H]1C[C@H](C)c2c(O)cc(C)c3c2C1=C(C)C(=O)C3=O [ELISABATIN A]
IC50 [1]: > 100 µM | IC50 [2]: > 100 µM | inhibition [3]: Active | Kis [4]: 55 µM | IC50 [5]: > 100 µM | IC50 [6]: > 100 µM | IC50 [7]: > 100 µM | inhibition [8]: 34%

C=C1CC[C@@](C)(c2cc(Br)c(C)cc2O)[C@H]1C
IC50 [1]: > 100 µM | IC50 [2]: > 100 µM | inhibition [3]: Active | inhibition [9]: Active | Kis [4]: 3.86 µM | IC50 [5]: > 100 µM | IC50 [6]: > 100 µM | IC50 [7]: > 100 µM

C[C@H]1C[C@@]2(O[C@H]3C[C@H]4[C@@H]5CC[C@H]6C[C@H](O)CC[C@]6(C)[C@H]5[C@@H](O)C[C@]4(C)[C@H]3[C@@]2(C)O)OC1(C)C
inhibition [9]: Active
